The values below come from article PMC8646148 (Bioorganic chemistry, 2021).

Structures are written as SMILES. pEC50, pIC50: −log10 of the molar value.

Data set [1] has as its system MDR1 mRNA. Description: qRT-PCR of MDR1 in primary human hepatocytes. The format is cell-based. The note with it: five hepatocyte cultures, RIF 10 μM, 24 h. Background: Real-time PCR tracks product formation cycle by cycle.
For data set [2], the system named is AZ-AHR cells. Description: MTT test in AZ-AHR cells. Type of data set: cell-based, human. Conditions: 24 h, up to 50 μM. In outline: (§1)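 MTT viability was run alongside the reporter assays in AZ-AHR cells and in PXR-transfected LS180 cells. Exposure was 24 h to test compound at up to 50 μM, with vehicle DMSO 0.1% v/v. Results are given as % viability. Four technical replicates per treatment, across three consecutive cell passages.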
A general note: Formazan colour is commonly taken as a measure of viable cells.

Data set [3] concerns the target T1, AhR (Homo sapiens, UniProt P35869).
T1 sequence (P35869 11-848): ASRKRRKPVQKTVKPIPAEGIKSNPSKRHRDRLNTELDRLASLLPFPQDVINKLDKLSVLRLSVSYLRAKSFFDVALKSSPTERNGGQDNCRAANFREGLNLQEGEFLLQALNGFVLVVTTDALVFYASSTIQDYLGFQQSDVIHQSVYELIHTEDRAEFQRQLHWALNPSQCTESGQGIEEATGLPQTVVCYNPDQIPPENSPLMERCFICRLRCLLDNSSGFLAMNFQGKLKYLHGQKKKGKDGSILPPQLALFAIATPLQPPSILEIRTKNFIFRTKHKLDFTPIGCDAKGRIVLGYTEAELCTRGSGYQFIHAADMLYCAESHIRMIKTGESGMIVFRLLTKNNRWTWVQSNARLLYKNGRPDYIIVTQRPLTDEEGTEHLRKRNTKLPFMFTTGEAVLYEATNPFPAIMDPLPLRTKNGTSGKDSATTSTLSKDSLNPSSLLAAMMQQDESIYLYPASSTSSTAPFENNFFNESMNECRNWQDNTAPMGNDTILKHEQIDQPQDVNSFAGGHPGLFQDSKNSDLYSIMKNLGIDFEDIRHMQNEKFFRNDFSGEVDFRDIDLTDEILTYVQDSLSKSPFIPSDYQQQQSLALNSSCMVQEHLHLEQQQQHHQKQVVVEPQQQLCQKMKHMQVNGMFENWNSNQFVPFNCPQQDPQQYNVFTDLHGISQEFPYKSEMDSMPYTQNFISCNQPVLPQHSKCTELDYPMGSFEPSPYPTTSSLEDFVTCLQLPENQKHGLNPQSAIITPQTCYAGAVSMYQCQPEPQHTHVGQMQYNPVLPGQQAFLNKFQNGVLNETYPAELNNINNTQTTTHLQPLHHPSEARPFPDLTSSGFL
Kind of data set: AhR reporter gene assay in stably transfected AZ-AHR cells. Type of data set: cell-based. The note with it: 24 h; for AhR agonistic activity: agonist mode, AZ-AHR cells; for Inhibition of TCDD-inducible luciferase activity: antagonist mode, TCDD 5 nM, attributed to cytotoxicity. In outline:
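AZ-AHR human hepatoma cells stably carrying an AhR-responsive luciferase reporter were exposed for 24 h to test compound at up to 50 μM (vehicle DMSO 0.1% v/v). Agonist mode was run without TCDD; antagonist mode with TCDD 5 nM. Lysed cells were read for luciferase. Agonist data are fold over negative control; antagonist data are % of the 5 nM TCDD maximum. Four wells per treatment, three consecutive passages.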
Background: In a reporter assay the amount or activity of a reporter protein is the signal.

In data set [4] the test system is LS180 cells. Kind of data set: MTT test in LS180 cells. Type of data set: cell-based, human. The note with it: 50 μM, 24 h. The method, boiled down:
as §1

Data set [5] deals with T2, PXR (Homo sapiens, UniProt O75469).
T2 sequence (O75469 1-434): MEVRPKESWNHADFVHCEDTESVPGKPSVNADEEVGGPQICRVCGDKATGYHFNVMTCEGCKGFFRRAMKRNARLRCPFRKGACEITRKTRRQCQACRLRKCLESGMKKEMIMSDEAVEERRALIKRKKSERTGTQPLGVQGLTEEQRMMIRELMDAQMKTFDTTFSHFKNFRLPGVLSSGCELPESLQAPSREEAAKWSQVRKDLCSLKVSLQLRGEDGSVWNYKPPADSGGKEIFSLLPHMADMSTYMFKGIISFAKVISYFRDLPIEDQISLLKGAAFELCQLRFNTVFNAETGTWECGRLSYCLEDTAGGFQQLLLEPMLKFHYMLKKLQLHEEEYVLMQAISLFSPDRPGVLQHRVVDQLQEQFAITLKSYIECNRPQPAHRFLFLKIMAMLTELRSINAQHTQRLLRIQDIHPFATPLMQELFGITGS
Description: PXR reporter gene assay in LS180 cells transfected with pSG5-hPXR and p3A4-luc. The note with it: for PXR antagonist effect: antagonist mode, in the presence of RIF 10 μM, 24 h. Type of data set: cell-based. The method, boiled down:
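LS180 cells were lipofected transiently with pSG5-hPXR and p3A4-luc, then treated 24 h with test compound at up to 50 μM in DMSO 0.1% v/v. Agonist mode had no rifampicin; antagonist mode had RIF 10 μM. Luciferase was read after lysis. Antagonist data are % of the 10 μM RIF maximum. Four technical replicates, three consecutive passages.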

For data set [6], the system named is MDR1 mRNA. Kind of data set: qRT-PCR of MDR1 in intestinal adenocarcinoma cells. Type of data set: cell-based, human. Conditions: 24 h; for Induction of MDR1 mRNA: LS174T, LS174T+PXR and LS180+PXR cells; for Induction of MDR1 mRNA in PXR-KO cells: PXR-KO LS174T cells. In outline:
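Four intestinal models were used: LS174T wild-type, a CRISPR-Cas9 PXR-knockout LS174T line, and LS174T and LS180 cells transiently transfected with a human PXR expression vector. Cells were treated 24 h with test compound at 10 μM (DMSO 0.1% v/v), alongside TCDD 10 nM or RIF 10 μM. MDR1 mRNA was measured by qRT-PCR normalized to GAPDH. Three consecutive passages, one well per treatment.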

Data set [7] has as its target T2, PXR. The note with it: ref [21]; cited from earlier work.
Data set [8] has as its system CYP3A11 mRNA. Conditions: PXR target genes CYP3A11 and MDR1a; depending on the dose schedule; ref [21]; cited from earlier work.
In data set [9] the target is T3, ligand-binding domain of human PXR (Homo sapiens, UniProt O75469).
T3 sequence (O75469 146-433 limits assumed): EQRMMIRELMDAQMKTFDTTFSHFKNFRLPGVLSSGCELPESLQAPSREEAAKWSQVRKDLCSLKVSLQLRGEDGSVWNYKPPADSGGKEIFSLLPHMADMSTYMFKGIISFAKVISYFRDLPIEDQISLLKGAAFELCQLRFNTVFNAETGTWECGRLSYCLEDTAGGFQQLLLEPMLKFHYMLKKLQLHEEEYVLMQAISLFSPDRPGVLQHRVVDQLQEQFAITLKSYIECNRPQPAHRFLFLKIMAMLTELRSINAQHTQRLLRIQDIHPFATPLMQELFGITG
Description: LanthaScreen TR-FRET PXR. The method, boiled down:
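LanthaScreen TR-FRET competitive binding used the human PXR ligand-binding domain and measured displacement of a fluorescent ligand. The signal was the emission ratio 520 nm/495 nm, plotted against test compound concentration. IC50 came from interpolated sigmoidal 4PL variable-slope curves. Quadruplicate wells; at least four independent experiments. Positive control: SR12813 at 100 μM.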

Data set [10] deals with CYP1A2 mRNA. Description: qRT-PCR of CYP1A2 in primary human hepatocytes. Type of data set: cell-based. Conditions: human hepatocytes from five donors, 10 μM, 24 h. In outline:
(§2)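 Long-term monolayer primary human hepatocytes came from five male donors aged 43–89 years. They were treated 24 h with test compound at 10 μM, with vehicle DMSO 0.1% v/v and reference ligands TCDD 10 nM and RIF 10 μM. Total RNA was extracted with TRI Reagent, and mRNA was measured by probe-based qRT-PCR normalized to GAPDH. Statistics: one-way ANOVA, with 2-fold induction as threshold.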

The test system of data set [11] is CYP1A1 mRNA. Kind of data set: qRT-PCR of CYP1A1 in primary human hepatocytes. The format is cell-based. The note with it: human hepatocytes from five donors, 10 μM, 24 h. In outline: as §2
The subject of data set [12] is MDR1a mRNA. Kind of data set: MDR1a gene expression in tissues of mice expressing the human PXR transgene. The format is in vivo, mice expressing the human PXR gene (hPXR). The method, boiled down: (§3)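 Humanized hPXR mice (C57BL/6 background, 6–10 weeks) received 10% DMSO or test compound in 3 or 5 doses of 500 μM each, 12 h apart. Groups had n = 3 (1 male, 2 females). Small intestine, large intestine and liver were assayed by qRT-PCR for CYP3A11 and MDR1a mRNA. Analysis: unpaired multiple t-tests with Holm-Sidak correction, α = 0.05, and a ≥2-fold induction criterion.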

The test system of data set [13] is CYP3A11 mRNA. Kind of data set: CYP3A11 gene expression in tissues of mice expressing the human PXR transgene. The format is in vivo, mice expressing the human PXR gene (hPXR). In outline: as §3
Data set [14] concerns CYP3A4 mRNA. Description: qRT-PCR of CYP3A4 in primary human hepatocytes. Type of data set: cell-based. Conditions: five hepatocyte cultures, 10 μM, 24 h.
[15] abbreviates: liver, large and small intestine, 3 or 5 doses (500 μM/dose), 12 h interval.

As for `CO[C@H]1/C=C/O[C@@]2(C)Oc3c(C)c(O)c4c(O)c(c(/C=N/N5CCN(C)CC5)c(O)c4c3C2=O)NC(=O)/C(C)=C\C=C\[C@H](C)[C@H](O)[C@@H](C)[C@@H](O)[C@@H](C)[C@H](OC(C)=O)[C@@H]1C` [rifampicin], in data set [1], the “Induction of MDR1 mRNA in human hepatocytes” value was “induction only by rifampicin and only in three hepatocytes cultures”.

In general, pEC50 refers to the negative decadic logarithm of the EC50, by convention in mol/L. Turning to `O=S(=O)(c1ccccc1)n1c(C(O)c2ccn3ccnc3c2)cc2ccccc21` (stereo not shown) [CVK-017, imidazo[1,2-a]pyridin-7-yl(1-(phenylsulfonyl)-1H-indol-2-yl)methanol], in data set [2], the “Cytotoxicity in AZ-AHR cells” value is “cytotoxic effects”. Besides, in data set [3], the AhR agonistic activity entry is given as “moderate” and the “Inhibition of TCDD-inducible luciferase activity” value (“Inhibition” for short) was “Dose-dependent inhibition”. Moreover, in data set [4], the “Cytotoxicity (MTT)” value is reported as “slightly cytotoxic”. For the same compound, in data set [5], the pEC50 was ~6.10 and the PXR antagonist effect entry is recorded as “Dose-dependent antagonist effects”. Also, in [6], the “Induction of MDR1 mRNA” value is “Dose-dependent induction” and the “Induction of MDR1 mRNA in PXR-KO cells” value is reported as “no effects”.

For the compound `C#CCC(O)(c1ccncc1)c1cc2ccccc2n1S(=O)(=O)c1ccccc1` (stereo not shown) [FKK6, 1-(1-(phenylsulfonyl)-1H-indol-2-yl)-1-(pyridin-4-yl)but-3-yn-1-ol], the “PXR versus AhR agonist selectivity” value in data set [7] was “selective PXR agonist”. For the same compound, the “Induction of PXR target genes in mouse intestines or liver” value in [8] is recorded as “robustly induced”.

What is called pIC50 is the IC50 on a negative log10 scale, so that one unit is a factor of ten. A lower pIC50 goes with a large IC50. Take `C#CCC(O)(c1ccncc1)c1cc2ccccc2[nH]1` (stereo not shown) [CVK-003, 1-(1H-indol-2-yl)-1-(pyridin-4-yl)but-3-yn-1-ol]: in data set [9], the pIC50 was 5.07. The AhR agonistic activity entry in data set [3] is recorded as “strong”. Also, the negative-log EC50 (pEC50) in [5] is 5.12.

As to `O=C(c1ccn2ccnc2c1)c1cc2ccccc2n1S(=O)(=O)c1ccccc1` [CVK-016, imidazo[1,2-a]pyridin-7-yl(1-(phenylsulfonyl)-1H-indol-2-yl)methanone], the “Cytotoxicity in AZ-AHR cells” value in data set [2] was “cytotoxic effects”. Moreover, the “Inhibition” value in [3] is recorded as “Dose-dependent inhibition”. In addition, the “Cytotoxicity (MTT)” value in [4] is “slightly cytotoxic”. Moreover, the “Induction of hepatic CYP1A2 mRNA” value in data set [10] is recorded as “significantly induced”. For the same compound, the “Induction of hepatic CYP1A1 mRNA” value in [11] is on record as “significantly induced”. In data set [5], the pEC50 is ~6.10 and the PXR antagonist effect entry is given as “Dose-dependent antagonist effects”. For the same compound, in data set [6], the “Induction of MDR1 mRNA” value is recorded as “Dose-dependent induction” and the “Induction of MDR1 mRNA in PXR-KO cells” value is “no effects”.

For `C#CCC(O)(c1ccn2ccnc2c1)c1cc2ccccc2n1S(=O)(=O)c1ccccc1` (stereo not shown) [CVK-021, 1-(imidazo[1,2-a]pyridin-7-yl)-1-(1-(phenylsulfonyl)-1H-indol-2-yl)but-3-yn-1-ol], in data set [12] (large and small intestines), the “MDR1a gene expression, Figure 7A” value is “increased gene expression”. The “MDR1a gene expression, Figure 7B” value in data set [12] (liver and large intestine) was “increased gene expression”. In data set [12] (setting [15]), the “Induction (≥ 2) of mean MDR1a mRNA expression” value is given as “no significant induction”. The CYP3A11 gene expression entry in data set [13] (3-dose and 5-dose study) was “not affected”. Moreover, the “Induction (≥ 2) of mean CYP3A11 mRNA expression” value in data set [13] (setting [15]) is recorded as “no significant induction”. In [9], this compound gave a pIC50 of 6.04. Moreover, the “Cytotoxicity in AZ-AHR cells” value in data set [2] was “cytotoxic effects”. For the same compound, the “Inhibition” value in data set [3] is given as “Dose-dependent inhibition”. The “Cytotoxicity (MTT)” value in [4] is “slightly cytotoxic”. In [5], the pEC50 is ~6.10 and the PXR antagonist effect entry is listed as “Dose-dependent antagonist effects”. Besides, in data set [6], the “Induction of MDR1 mRNA” value was “Dose-dependent induction” and the “Induction of MDR1 mRNA in PXR-KO cells” value was “no effects”. Also, the “Induction of CYP3A4 mRNA in human hepatocytes” value in data set [14] is “significantly induced CYP3A4 mRNA in all five human hepatocytes cultures”.
